From PubChem BioAssay
Sampled rows, rich in hits. Any-hit rate of the full collection: about 2.5%.
SENP8 block-1 = blocks human SENP8 cleavage of Nedd8 substrate. hit rate 0.64% among 360,000. recombinant SENP8, Nedd8 substrate fluorescence. Q96LD8. AID 602440. inhibition, % at 20 µM; in the data active means inhibition mostly above about 40%, no sharp cut-off; inactive means mostly below about 27%
Target sequence (Q96LD8 whole entry, looked up): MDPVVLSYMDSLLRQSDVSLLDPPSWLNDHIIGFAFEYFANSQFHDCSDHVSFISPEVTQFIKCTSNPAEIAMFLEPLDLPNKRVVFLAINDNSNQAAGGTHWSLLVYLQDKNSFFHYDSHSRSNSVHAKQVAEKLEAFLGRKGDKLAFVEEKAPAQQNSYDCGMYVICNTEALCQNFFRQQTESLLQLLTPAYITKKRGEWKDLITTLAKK
SENP1 inh = blocks the human SENP1 SUMO protease catalytic domain; Q9P0U3; recombinant SENP1 catalytic domain, CyPet-SUMO1-YPet FRET cleavage; hit rate 0.21% among 360,000; inhibition, % at 10 µM;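 active means inhibition at least 30% at 10 µM, raw YFP signal under a set limit, fluorescence ratio 0.5 to 1.5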;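 further: 0% = enzyme with DMSO and 100% = no enzyme wells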
Target sequence (Q9P0U3 419-644 limits assumed): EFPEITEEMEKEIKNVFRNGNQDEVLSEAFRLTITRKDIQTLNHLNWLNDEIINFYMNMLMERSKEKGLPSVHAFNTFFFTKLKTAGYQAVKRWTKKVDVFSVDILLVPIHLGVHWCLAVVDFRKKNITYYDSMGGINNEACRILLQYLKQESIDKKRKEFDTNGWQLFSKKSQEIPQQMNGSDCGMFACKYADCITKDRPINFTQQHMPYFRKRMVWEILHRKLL
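Material: hSENP1 catalytic domain, recombinant; medium: Tris pH 8 with BME, BSA, NP40 and catalase; compound: single concentration of 10 µM compound, 0.5% DMSO final; technique: FRET read of cyan and yellow fluorescence; timing: 50 min enzyme reaction, room temperature, light-protected; reagent: SFCypet-SUMO1-SFYpet substrate at 25 nM; control set: no-enzyme low, enzyme-DMSO high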
SENP7 inh = blocks the human protease SENP7; Q9BQF6; recombinant SENP7, Z-RLRGG-aminoluciferin luminescence, 40 min; inhibition, % at 5 µM; hit rate 1.5% among 330,000;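 active means inhibition above about 50% at the single test dose, limit read from the data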;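 further: plate controls were DMSO with enzyme for no effect and no enzyme buffer wells for full effect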
SENP6 block = SENP6 protease inhibition; inhibition, % at 10 µM; Recombinant SENP6 catalytic domain, aminoluciferin luminescence; hit rate 1.8% among 330,000; Q9GZR1;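 active means inhibition above about 50% at the single tested dose, limit read from the data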;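 further: plate controls were DMSO wells with enzyme for no effect and DMSO wells lacking enzyme for full effect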
SENP8 block-2 = SENP8 protease inhibition. Q96LD8. purified SENP8, Z-RLRGG-aminoluciferin cleavage, luminescence. inhibition, % at 10 µM. hit rate 1.2% among 330,000. AID 2540; in the data active means inhibition above about 50%
SENP8 confirm = confirmation of human SENP8 protease inhibitors | inhibition, % at 12.5 µM | Recombinant SENP8, Z-RLRGG-aminoluciferin luminescence, 60 min | hit rate 40% among 6,200 | shares compounds with SENP7 inh;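 active means mean inhibition across replicates above about 50%, limit read from the data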
SENP6 confirm = human SENP6 inhibition, confirmed; shares compounds with SENP7 inh; recombinant SENP6, Z-RLRGG-aminoluciferin luminescence; inhibition, % at 12.5 µM; hit rate 58% among 6,200; AID 488915
SENP7 confirm = confirmation of human SENP7 protease inhibitors. shares compounds with SENP7 inh. recombinant SENP7, Z-RLRGG-aminoluciferin luminescence, 40 min. inhibition, % at 12.5 µM. hit rate 69% among 6,200
Casp3 SENP sel = inhibits human caspase-3 in SENP selectivity test; shares compounds with SENP7 inh; purified caspase-3, Z-DEVD-aminoluciferin luminescence, 60 min; inhibition, % at 12.5 µM; hit rate 60% among 6,200;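 active means mean inhibition above about 50%, limit read from the data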;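 further: plate controls were enzyme with DMSO for no effect and wells without caspase-3 for full effect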
SENP luc ctr = luminescence interference (SENP counter-screen); shares compounds with SENP7 inh; Pre-incubated SENP8/Z-RLRGG-aminoluciferin, luciferase luminescence interference; inhibition, % at 12.5 µM; hit rate 39% among 6,200; AID 488919;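 active means mean inhibition above about 50% when retested at one dose, limit read from the data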;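 further: plate controls were DMSO wells with completed reaction for no effect and substrate without enzyme for full effect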
The depositor's hits bear a star; / = no result given.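 How the source made its calls, unless noted: active means mean inhibition above about 50% in the one-dose retest (limit read from the data); inactive means the rest.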

SMILES	SENP8 block-1	SENP1 inh	SENP7 inh	SENP6 block	SENP8 block-2	SENP8 confirm	SENP6 confirm	SENP7 confirm	Casp3 SENP sel	SENP luc ctr
N/C(=N\OC(=O)COc1ccc(Br)cc1Cl)c1ccccn1	20	3	97*	96*	86*	89*	87*	97*	82*	89*
CN(C(=O)c1cccc(NC(=O)Cc2ccc([N+](=O)[O-])cc2)c1)C1CC1	2	3	-3	2	-3	/	/	/	/	/
CCCCCCCCN1C(=O)[C@H](CC(=O)NCCC(C)C)C[C@@]2(C(=O)OC)CCCCC=C12	7	0	/	/	/	/	/	/	/	/
COc1ccc(OC)c(Cc2nnc(CCC(=O)NCc3ccc(C)s3)o2)c1	4	2	-22	-13	-8	/	/	/	/	/
CN(C)c1ccc(-c2noc(-c3ccccc3O)n2)cc1	-50	0	90*	-25	27	11	19	17	50	12
O=C(OCc1ccccc1)c1c(-c2ccccc2)oc2c1C(OCCO)CCC2 (stereo not drawn)	-358	0	/	/	/	/	/	/	/	/
CC(C)c1nnc(NC(=O)CC(=O)Nc2ccccc2C(=O)O)s1	22	0	78*	81*	71*	87*	87*	98*	94*	86*
CC1CCCN(C(=O)c2ccc(-c3ccccc3Cl)o2)C1 (stereo not drawn)	8	0	16	50*	21	32	29	59*	26	16
Cc1ccc(N2CC(C(=O)Nc3cccnc3)CC2=O)cc1Cl (stereo not drawn)	6	-1	-4	-13	0	/	/	/	/	/
COc1ccc(C(=O)/C=C2\Sc3ccccc3N2C)cc1	-377	-127	53*	5	48	74*	77*	92*	77*	16
N#C/C(=C(/O)c1ccc(-c2cccc([N+](=O)[O-])c2)o1)c1nc2ccccc2s1	-23	-20	25	97*	93*	13	26	18	4	9
Cc1cc(NCCCn2ccnc2)n2ncc(-c3ccccc3)c2n1	-491	3	55*	67*	39	53*	52*	82*	60*	46
Cc1ccc(S(=O)(=O)NN=Cc2ccco2)cc1	15	0	/	/	/	/	/	/	/	/
COc1ccc(-c2nc3ccccc3[nH]2)cc1	-25	3	97*	94*	95*	96*	98*	103*	98*	96*
Cc1ccc(C(=O)NN2C(=O)/C(=C/c3cccn3C)SC2=S)cc1	28	-58	8	-15	-1	/	/	/	/	/
O=C1/C(=C/c2ccco2)CCC1C1CCCC1 (stereo not drawn)	31	-2	73*	92*	77*	-2	77*	95*	57*	16
CC(=O)N/C(=C\c1ccccc1)C(=O)OCC(=O)Nc1ccc(C)c(S(=O)(=O)N(C)C)c1	-6	0	-5	-7	4	/	/	/	/	/
Fc1ccc2nc(Nc3nc4cc5c(cc4s3)OCCO5)sc2c1	-431	-48	35	71*	52*	-6	17	19	7	-2
Cc1nnc(NCc2ccco2)s1	19	3	11	5	-2	/	/	/	/	/
COc1ccc(/C=N/NC(=O)c2ccoc2C)cc1OC	21	1	47	56*	6	31	28	70*	80*	52*
Cc1cc(C)c(S(=O)(=O)Cc2ccccc2)c(Cl)n1	21	1	-8	9	-7	/	/	/	/	/
N/C(=N\N=C\c1ccc(O)cc1)c1nonc1N	7	3	98*	93*	95*	97*	98*	102*	98*	96*
CCCCOc1ccc(-c2cnc3ccccc3n2)cc1	-407	-5	95*	96*	91*	52*	64*	55*	83*	20
O=c1cc(-c2ccccc2)oc2cc(O)c(O)c(O)c12	0	-4	-3	6	10	/	/	/	/	/
C[C@H](CO)N1C[C@H](C)[C@@H](CN(C)C)Oc2c(NS(=O)(=O)c3cn(C)cn3)cccc2C1=O	3	3	-5	19	-1	/	/	/	/	/
SMILES	SENP8 block-1	SENP1 inh	SENP7 inh	SENP6 block	SENP8 block-2	SENP8 confirm	SENP6 confirm	SENP7 confirm	Casp3 SENP sel	SENP luc ctr
CCOc1ccccc1NC(=O)C1CCN(S(=O)(=O)c2ccc(OC)c(OC)c2)CC1	15	0	71*	-9	2	2	6	7	4	3
Cc1oc2ccc(OCc3ccc(Br)cc3)cc2c1C(=O)O	11	-2	-4	68*	10	36	80*	63*	56*	27
O=C(N/N=C/c1ccc(-c2ccccc2Cl)o1)c1ccccc1	-312	-2	0	4	0	/	/	/	/	/
COc1ccc(-c2cc(C(=O)Nc3ccccc3F)on2)cc1	-1	2	70*	35	11	22	16	13	16	1
Cc1ccc2nc(-c3ccc(NC(=O)COCC(=O)O)cc3)sc2c1	-444	-60	63*	79*	82*	90*	90*	99*	82*	87*
Cc1c(C)c2ccc(OCC(=O)Nc3ccccn3)cc2oc1=O	-341	4	95*	64*	48	18	8	-2	11	-8
COC(=O)c1ccccc1NC(=O)Nc1cccnc1	-33	-2	1	77*	59*	5	72*	95*	92*	70*
CCN(CC)CCCNC(=O)c1c(O)c2c([nH]c1=O)CCCC2	9	1	59*	-9	0	4	5	14	9	4
COc1ccc(C(=O)Nc2sc3c(c2C(=O)O)CC(C)(C)OC3)cc1	-278	3	43	63*	44	8	56*	0	50*	2
CC(C)c1ccc(Nc2ncccc2C(=O)O)cc1	10	4	98*	95*	95*	6	6	10	3	4
COc1ccc(/C=N/Nc2ccc(C(=O)O)cc2)cc1Br	-330	-2	100*	95*	97*	99*	100*	102*	98*	98*
Cc1cc(NC(=O)C(Cl)Cl)cc2c1OCO2	14	3	/	/	/	/	/	/	/	/
CCN(CC)S(=O)(=O)c1ccc(N=N/C(C(C)=O)=C(/C)O)cc1	35	-1	-9	-17	-7	/	/	/	/	/
O=C(/C=C/c1ccc(-c2ccccc2[N+](=O)[O-])o1)c1ccccc1	2	-12	/	/	/	/	/	/	/	/
Oc1cccc2c(NC(=S)Nc3ccc(SC(F)F)cc3)cccc12	-185	-30	30	85*	53*	24	20	0	4	10
